{"source": "ChEMBL document CHEMBL2169850", "about": "“3,6-bis(3-alkylguanidino)acridines as DNA-intercalating antitumor agents” (Eur J Med Chem, 2012)", "key": {"[1]": {"system": "HL-60", "assay": "Cell cycle arrest in human HL60 cells assessed as accumulation at G1 phase at 25 uM incubated for 24 hrs by flow cytometry (reference value: 35.96 +/- 1.63%)", "type": "functional"}, "[2]": {"system": "HL-60", "assay": "Cell cycle arrest in human HL60 cells assessed as accumulation at G2/M phase at 5 uM incubated for 24 hrs by flow cytometry (reference value: 19.62 +/- 0.96%)", "type": "functional"}, "[3]": {"system": "HL-60", "assay": "Induction of mitochondrial membrane dissipation in human HL60 cells at 5 to 25 uM incubated for 24 to 72 hrs by FACS assay", "type": "functional", "procedure,_shortened": "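HL-60 cells (5 × 10^5) were treated 24, 48 or 72 h, washed in HBSS and loaded with TMRE for 20 min at 37 °C in the dark. TMRE fluorescence in FL2 was read by flow cytometry, with 1 × 10^4 gated cells per sample. Result is the percentage of cells with decreased fluorescence (dissipated MMP). Mean ± SD, n ≥ 3.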"}, "[4]": {"system": "HL-60", "assay": "Cell cycle arrest in human HL60 cells assessed as accumulation at G2/M phase at 15 uM incubated for 48 hrs by flow cytometry (reference value: 16.42 +/- 1.03%)", "type": "functional"}, "[5]": {"target": "T1, DNA topoisomerase 1 (Homo sapiens) (UniProt P11387)", "T1 sequence (whole entry)": "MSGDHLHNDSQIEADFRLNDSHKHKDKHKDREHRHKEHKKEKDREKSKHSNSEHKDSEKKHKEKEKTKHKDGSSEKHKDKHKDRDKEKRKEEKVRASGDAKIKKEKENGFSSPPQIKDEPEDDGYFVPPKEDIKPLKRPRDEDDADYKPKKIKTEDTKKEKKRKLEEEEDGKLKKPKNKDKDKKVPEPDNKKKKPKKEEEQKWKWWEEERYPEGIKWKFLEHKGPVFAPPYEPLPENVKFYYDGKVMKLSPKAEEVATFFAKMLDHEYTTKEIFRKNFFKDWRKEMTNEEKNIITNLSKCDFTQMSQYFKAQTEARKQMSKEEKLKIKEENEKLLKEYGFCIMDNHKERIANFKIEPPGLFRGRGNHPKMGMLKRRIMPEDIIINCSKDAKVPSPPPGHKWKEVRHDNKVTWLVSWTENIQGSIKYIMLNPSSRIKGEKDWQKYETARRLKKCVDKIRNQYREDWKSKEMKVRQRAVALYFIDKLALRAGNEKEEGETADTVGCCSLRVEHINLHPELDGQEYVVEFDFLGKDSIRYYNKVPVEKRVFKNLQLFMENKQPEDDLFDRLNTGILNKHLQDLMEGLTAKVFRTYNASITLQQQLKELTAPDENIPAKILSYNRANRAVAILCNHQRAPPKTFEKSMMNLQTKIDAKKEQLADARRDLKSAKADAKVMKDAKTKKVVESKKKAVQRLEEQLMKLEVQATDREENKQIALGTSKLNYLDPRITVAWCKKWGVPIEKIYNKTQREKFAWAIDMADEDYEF", "assay": "Inhibition of human topoisomerase 1 assessed as reduction in pBR322 DNA relaxation of relaxation at 60 uM by DNA unwinding assay"}, "[6]": {"system": "HL-60", "assay": "Cell cycle arrest in human HL60 cells assessed as accumulation at G2/M phase at 5 uM incubated for 48 hrs by flow cytometry (reference value: 16.42 +/- 1.03%)", "type": "functional"}, "[7]": {"system": "Nucleic Acid", "assay": "Binding affinity to Escherichia coli pUC19 DNA assessed as reduction in DNA mobility to 5 to 80 uM by EMSA", "type": "nucleic-acid assay", "procedure,_shortened": "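Supercoiled pUC19 plasmid incubated with compound at 5, 20, 40, 60 or 80 µM. Native agarose gel electrophoresis run with no ethidium bromide in the gel; band mobility was then read.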"}, "[8]": {"system": "HL-60", "assay": "Cell cycle arrest in human HL60 cells assessed as accumulation at G1 phase at 15 uM incubated for 24 hrs by flow cytometry (reference value: 35.96 +/- 1.63%)", "type": "functional"}, "[9]": {"system": "HL-60", "assay": "Cell cycle arrest in human HL60 cells assessed as accumulation at G2/M phase at 25 uM incubated for 72 hrs by flow cytometry (reference value: 12.68 +/- 3.21%)", "type": "functional"}, "[10]": {"system": "HL-60", "assay": "Induction of apoptosis in human HL60 cells at 5 to 25 uM incubated for 72 hrs by AnnexinV/propidium iodide staining method", "type": "functional, cell-based", "procedure,_shortened": "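HL-60 cells (1.5 × 10^5) were treated at 5–25 µM for 24, 48 or 72 h and harvested. They were stained with Annexin V-FITC for 10 min in HEPES/CaCl2/NaCl binding buffer, washed, briefly stained with PI (1 mg/mL) and analysed by flow cytometry for apoptosis and necrosis. Mean ± SD, n ≥ 3.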"}, "[11]": {"system": "HL-60", "assay": "Cell cycle arrest in human HL60 cells assessed as accumulation at G1 phase at 15 uM incubated for 48 hrs by flow cytometry (reference value: 38.29 +/- 0.22%)", "type": "functional"}, "[12]": {"system": "HL-60", "assay": "Cell cycle arrest in human HL60 cells assessed as accumulation at S phase at 15 uM incubated for 48 hrs by flow cytometry (reference value: 45.29 +/- 1.23%)", "type": "functional"}, "[13]": {"system": "HL-60", "assay": "Antiproliferative activity against human HL60 cells assessed as cell number at 5 uM incubated for 72 hrs by Coulter counting method", "type": "functional", "procedure,_shortened": "(§1)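 HL-60 cells in RPMI with 10% heat-inactivated FCS, antibiotics and amphotericin, 37 °C, 5% CO2, seeded in 60 mm dishes. Compound added at 5, 15 or 25 µM for 24, 48 or 72 h. Absolute cell counts taken by Coulter counter and expressed as percentage of untreated control. Mean ± SD of at least three independent experiments; one-way ANOVA with Tukey test, p < 0.05.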"}, "[14]": {"system": "HL-60", "assay": "Antiproliferative activity against human HL60 cells assessed as cell number at 5 uM incubated for 24 hrs by Coulter counting method", "type": "functional", "procedure,_shortened": "as §1"}, "[15]": {"system": "HL-60", "assay": "Cell cycle arrest in human HL60 cells assessed as accumulation at G2/M phase at 15 uM incubated for 72 hrs by flow cytometry (reference value: 12.68 +/- 3.21%)", "type": "functional"}, "[16]": {"system": "HL-60", "assay": "Cell cycle arrest in human HL60 cells assessed as accumulation at G1 phase at 5 uM incubated for 72 hrs by flow cytometry (reference value: 47.02 +/- 6.19%)", "type": "functional"}, "[17]": {"system": "HL-60", "assay": "Antiproliferative activity against human HL60 cells assessed as cell number at 15 uM incubated for 48 hrs by Coulter counting method", "type": "functional", "procedure,_shortened": "as §1"}, "[18]": {"system": "HL-60", "assay": "Cell cycle arrest in human HL60 cells assessed as accumulation at S phase at 5 uM incubated for 72 hrs by flow cytometry (reference value: 40.30 +/- 3.15%)", "type": "functional"}, "[19]": {"system": "HL-60", "assay": "Cell cycle arrest in human HL60 cells assessed as accumulation at G1 phase at 5 uM incubated for 48 hrs by flow cytometry (reference value: 38.29 +/- 0.22%)", "type": "functional"}, "[20]": {"system": "HL-60", "assay": "Cell cycle arrest in human HL60 cells assessed as accumulation at G2/M phase at 25 uM incubated for 48 hrs by flow cytometry (reference value: 16.42 +/- 1.03%)", "type": "functional"}, "[21]": {"system": "HL-60", "assay": "Cell cycle arrest in human HL60 cells assessed as accumulation at S phase at 25 uM incubated for 48 hrs by flow cytometry (reference value: 45.29 +/- 1.23%)", "type": "functional"}, "[22]": {"system": "Nucleic Acid", "assay": "Binding affinity to calf thymus DNA at 6.5 uM by CD spectroscopy", "type": "nucleic-acid assay", "details": "Bos taurus", "procedure,_shortened": "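CD spectra were recorded in 1 mm quartz cuvettes in 0.01 M Tris, pH 7.4, with 6.52 µM compound and ctDNA. Each spectrum is the mean of three scans after buffer background subtraction.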"}}, "note": "Activity calls are given as the source filed them. No cut-off for these calls is given here."}
{"smiles": "CCCCCCNC(=N)Nc1ccc2cc3ccc(NC(=N)NCCCCCC)cc3nc2c1.Cl.Cl.O", "values": [{"measurement": "Activity", "setting": "[1]", "value": 51.52, "unit": "%"}, {"measurement": "Activity", "setting": "[2]", "value": 16.37, "unit": "%"}, {"measurement": "Activity", "setting": "[3]", "value": 70, "unit": "%"}, {"measurement": "Activity", "setting": "[4]", "value": 8.11, "unit": "%"}, {"measurement": "Topoisomerase 1 inhibition (active/inactive)", "setting": "[5]", "value": "Active"}, {"measurement": "Activity", "setting": "[6]", "value": 11.36, "unit": "%"}, {"measurement": "Activity", "setting": "[7]", "value": "inactive"}, {"measurement": "Activity", "setting": "[8]", "value": 41.77, "unit": "%"}, {"measurement": "Activity", "setting": "[9]", "value": 3.91, "unit": "%"}, {"measurement": "Activity", "setting": "[10]", "value": "Active"}, {"measurement": "Activity", "setting": "[11]", "value": 64.37, "unit": "%"}, {"measurement": "Activity", "setting": "[12]", "value": 27.52, "unit": "%"}, {"measurement": "Activity", "setting": "[13]", "value": 57.54, "unit": "%"}, {"measurement": "Activity", "setting": "[14]", "value": 73.7, "unit": "%"}, {"measurement": "Activity", "setting": "[15]", "value": 5.85, "unit": "%"}, {"measurement": "Activity", "setting": "[16]", "value": 48.93, "unit": "%"}, {"measurement": "Activity", "setting": "[17]", "value": 52.7, "unit": "%"}, {"measurement": "Activity", "setting": "[18]", "value": 43.6, "unit": "%"}, {"measurement": "Activity", "setting": "[19]", "value": 45.1, "unit": "%"}, {"measurement": "Activity", "setting": "[20]", "value": 6.51, "unit": "%"}, {"measurement": "Activity", "setting": "[21]", "value": 27.77, "unit": "%"}, {"measurement": "Activity", "setting": "[22]", "value": "Active"}]}
{"smiles": "CCNC(=N)Nc1ccc2cc3ccc(NC(=N)NCC)cc3nc2c1.Cl.Cl.O", "values": [{"measurement": "Activity", "setting": "[1]", "value": "inactive"}, {"measurement": "Activity", "setting": "[2]", "value": "inactive"}, {"measurement": "Activity", "setting": "[3]", "value": "inactive"}, {"measurement": "Activity", "setting": "[4]", "value": "inactive"}, {"measurement": "Topoisomerase 1 inhibition (active/inactive)", "setting": "[5]", "value": "Active"}, {"measurement": "Activity", "setting": "[6]", "value": "inactive"}, {"measurement": "Activity", "setting": "[7]", "value": "Active"}, {"measurement": "Activity", "setting": "[8]", "value": "inactive"}, {"measurement": "Activity", "setting": "[9]", "value": "inactive"}, {"measurement": "Activity", "setting": "[10]", "value": "inactive"}, {"measurement": "Activity", "setting": "[11]", "value": "inactive"}, {"measurement": "Activity", "setting": "[12]", "value": "inactive"}, {"measurement": "Activity", "setting": "[13]", "value": 79.32, "unit": "%"}, {"measurement": "Activity", "setting": "[14]", "value": 71.7, "unit": "%"}, {"measurement": "Activity", "setting": "[15]", "value": "inactive"}, {"measurement": "Activity", "setting": "[16]", "value": "inactive"}, {"measurement": "Activity", "setting": "[17]", "value": 80.03, "unit": "%"}, {"measurement": "Activity", "setting": "[18]", "value": "inactive"}, {"measurement": "Activity", "setting": "[19]", "value": "inactive"}, {"measurement": "Activity", "setting": "[20]", "value": "inactive"}, {"measurement": "Activity", "setting": "[21]", "value": "inactive"}, {"measurement": "Activity", "setting": "[22]", "value": "Active"}]}
